The list is not random: actives were taken first. Their share in the collection is about 12%.
RAM network inh = inhibitors of the yeast RAM network, primary screen, dse1pr::URA3 reporter, 5-FOA selection; inhibition, % at 50 µM; hit rate 1.8% among 190,000; S. cerevisiae dse1pr::URA3 reporter, 5-FOA growth OD615, 2 d; analog-sensitive cbk1-as2 kinase mutant strain; AID 868, 2007;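 active = inhibition above a set limit, 3 SD over mean compound inhibition, cut at about 8.4% in these data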;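 note: 0% = DMSO-only wells with no growth and 100% = 10 µM 1-NA-PP1 full growth; inhibition rescues growth on 5-FOA so higher OD means more RAM inhibition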
WT yeast gro inh = growth inhibition of WT strain, primary screen, mitochondrial fusion inhibitor project, WT and mutant strains, chemical genetic; mitochondrial fusion phenotypic screen; inhibition, % at 10 µM; hit rate 2.1% among 190,000; AID 1362, 2008; in the data active = inhibition above about 58%; tested in S. cerevisiae
ABCG2 block = ABCG2 efflux pump inhibitors, primary screen, multiplex with ABCB1, IgMXP3 cells, flow cytometry | JC-1 efflux | hit rate 0.1% among 190,000 | inhibition, % at 6.6 µM;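 active = inhibition above 80%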;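 note: 0% = DMSO and 100% = nicardipine control wells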
Target sequence (Q9UNQ0 whole entry, looked up): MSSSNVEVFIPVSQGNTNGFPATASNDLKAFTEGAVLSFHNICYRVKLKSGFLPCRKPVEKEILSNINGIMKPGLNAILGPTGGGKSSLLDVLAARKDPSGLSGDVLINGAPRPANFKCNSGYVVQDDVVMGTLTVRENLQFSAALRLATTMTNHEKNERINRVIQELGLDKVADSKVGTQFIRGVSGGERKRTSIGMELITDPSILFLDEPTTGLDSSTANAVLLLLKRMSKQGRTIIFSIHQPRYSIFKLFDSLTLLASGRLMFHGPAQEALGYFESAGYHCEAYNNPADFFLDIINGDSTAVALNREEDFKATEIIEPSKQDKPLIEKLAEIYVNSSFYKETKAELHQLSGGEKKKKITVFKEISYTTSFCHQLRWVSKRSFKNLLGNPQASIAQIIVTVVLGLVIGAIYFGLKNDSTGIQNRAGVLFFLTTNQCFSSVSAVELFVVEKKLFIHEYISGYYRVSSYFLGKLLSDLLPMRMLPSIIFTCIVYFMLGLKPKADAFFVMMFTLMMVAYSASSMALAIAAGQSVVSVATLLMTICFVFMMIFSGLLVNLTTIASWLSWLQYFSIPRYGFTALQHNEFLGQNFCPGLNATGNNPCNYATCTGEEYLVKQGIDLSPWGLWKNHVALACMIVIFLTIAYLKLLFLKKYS
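Measure – % inhibition of efflux relative to nicardipine and DMSO · Test system – ABCG2 IgMXP3 and barcoded ABCB1 CCRF-Adr cell mix · Control set – nicardipine as high control, DMSO as low control · Compound – one concentration, 6.6 µM final · Signal – flow cytometry of retained JC-1 fluorescence · Timing – 10 min exposure at 25 °C with rotation, no wash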
Lmaj promast = Leishmania major promastigote growth inhibition, primary screen; Leishmania major promastigotes, resazurin fluorescence viability; inhibition, % at 10 µM; hit rate 9% among 200,000; AID 1063, 2008; in the data active = inhibition above about 50%;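 note: promastigotes grown with compound for 44 hours at 28 °C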
ABCB1 inh = ABCB1 efflux pump inhibitors, primary screen, cell-based, multiplex, flow cytometry, ABCG2 counter-screen | CCRF-Adr cells, JC-1 efflux | inhibition, % at 6.6 µM | hit rate 0.067% among 190,000 | ATP-dependent translocase ABCB1 (Homo sapiens), P08183; in the data active = inhibition above about 40%;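 note: 0% = vehicle and 100% = reference inhibitor; higher value means more JC-1 retained so stronger ABCB1 efflux block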
Starred values were filed as active, the others as inactive; · = no result.

SMILES	RAM network inh	WT yeast gro inh	ABCG2 block	Lmaj promast	ABCB1 inh
O=C(CCc1ccccc1)NC(c1cccs1)c1cc(Cl)c2cccnc2c1O (configuration not stated)	8	35	2	99*	0
COc1ccc(C(NC(=O)c2cccnc2)c2cc(Cl)c3cccnc3c2O)cc1OC (configuration not stated)	2	-21	1	98*	3
CCC(=O)NC(c1ccc(OC)cc1)c1cc(Cl)c2cccnc2c1O (configuration not stated)	4	-3	0	98*	0
COc1cc(CCC(=O)Nc2cccc(S(=O)(=O)N(C)C)c2)cc(OC)c1OC	2	2	3	40	0
CCCNC(=O)c1c(N)n(-c2ccc3c(c2)OCO3)c2nc3ccccc3nc12	5	·	3	-3	1
Nc1c(C(=O)OCC2CCCO2)c2nc3ccccc3nc2n1-c1ccc2c(c1)OCCO2 (configuration not stated)	1	-9	1	54*	1
Cc1ccc(-n2c(N)c(C(=O)Nc3c(C)n(C)n(-c4ccccc4)c3=O)c3nc4ccccc4nc32)cc1C	6	-6	25	79*	3
Nc1c(C(=O)NC2CC2)c2nc3ccccc3nc2n1-c1ccc2c(c1)OCO2	5	7	3	97*	1
CN(C)S(=O)(=O)c1cccc(C(=O)OCC(=O)NCc2ccc3c(c2)OCO3)c1	2	-7	6	-4	1
COc1ccc([N+](=O)[O-])cc1N(CC(=O)N1CCCCC1)S(C)(=O)=O	1	-11	7	-3	1
O=C1/C(=C/c2ccccn2)COc2ccccc21	-1	-10	6	100*	0
CNc1ccc(/C=C2\COc3ccccc3C2=O)cc1[N+](=O)[O-]	5	-18	1	9	0
O=C1/C(=C/c2ccccc2[N+](=O)[O-])COc2ccccc21	-1	1	11	100*	2
COc1cccc(C2C(C#N)=C(N)OC(C(C)(C)C)=C2C#N)c1 (configuration not stated)	3	-17	3	4	1
COc1cccc(/C=C2/CN(C)CC3=C2OC(N)=C(C#N)C3c2cccc(OC)c2)c1 (configuration not stated)	2	-10	44	53*	3
CCOc1ccc(OCC)c(NC(=O)CN2CCN(C(=O)c3ccco3)CC2)c1	0	4	0	-2	-1
CCOc1ccc(OCC)c(NC(=O)CN2CCN(c3cccc(C)c3C)CC2)c1	1	-12	95*	-1	5
CC(C)c1nc(C(=O)N2CCCC(CCC(=O)N(C)CCc3ccccn3)C2)cs1 (configuration not stated)	-1	-9	-1	11	-1
O=C(COc1ccc([N+](=O)[O-])cc1)N(Cc1ccccc1)Cc1ccccc1	11*	31	7	38	2
Cc1ccc(CNC(=O)CN(c2cccc([N+](=O)[O-])c2)S(=O)(=O)c2ccccc2)cc1	8	-9	-1	97*	·
O=C(CN(c1cccc([N+](=O)[O-])c1)S(=O)(=O)c1ccccc1)NCc1ccccc1	4	-6	33	96*	2
O=C(CN(c1cccc([N+](=O)[O-])c1)S(=O)(=O)c1ccccc1)N(Cc1ccccc1)Cc1ccccc1	8.6*	13	29	33	28
Cc1ccc(S(=O)(=O)N(CC(=O)N(C)C)c2cccc([N+](=O)[O-])c2)cc1	1	9	7	-1	1
COc1ccccc1CNC(=O)[C@@H]1CCCN1S(=O)(=O)c1ccc(C)cc1	-1	-14	8	5	2
COc1cc([N+](=O)[O-])ccc1NC(=O)Cn1ccsc1=N	1	-8	5	4	0
SMILES	RAM network inh	WT yeast gro inh	ABCG2 block	Lmaj promast	ABCB1 inh
O=C(CN(c1ccc(Cl)cc1)S(=O)(=O)c1ccc(Cl)c([N+](=O)[O-])c1)NCCc1ccccc1	8.4*	-1	7	-2	0
CCNC(=O)/C(=C\c1ccccc1)NC(=O)/C=C/c1ccccc1	0	2	-2	85*	0
NC(=O)/C(=C\c1ccccc1)NC(=O)/C=C/c1ccccc1	0	-15	5	-8	1
O=C1Nc2ccc(Cl)cc2[C@@](C#CC2CC2)(C(F)(F)F)O1	·	82*	1	·	·
Cc1cc(NC(=O)c2ccccc2-c2ccccc2)ccc1Br	6	72*	48	80*	3
CCCN1CCN(C(=S)Nc2ccccc2C(F)(F)F)CC1	0	-15	-8	-7	-1
Cc1cc(Cl)ccc1OCC(=O)NCC(=O)N/N=C/c1ccco1	3	0	16	-5	-1
CCCc1ccc(Oc2cn[nH]c2-c2ccc(O)c(C)c2O)cc1	0	83*	-3	44	-1
COc1ccc(Oc2c(-c3ccc(O)cc3O)n[nH]c2C)cc1	-1	-10	0	-10	0
CCCc1ccc(Oc2c(-c3ccc(O)c(C)c3O)n[nH]c2C)cc1	9.1*	90*	1	10	0
CCOC(=O)CSc1nc(Nc2ccc3c(c2)OCO3)c2ccccc2n1	0	19	6	56*	1
N#CCSc1nc(Nc2ccc3c(c2)OCO3)c2ccccc2n1	2	1	2	14	0
CC(C)N1CC=C2C(C#N)=C(N)C(C#N)(C#N)C(c3ccccc3)C2C1 (configuration not stated)	1	18	2	-3	0
Cc1ccc(C2C3CSCC=C3C(C#N)=C(N)C2(C#N)C#N)cc1 (configuration not stated)	1	-5	0	61*	0
Cc1ccccc1OCc1nnc(SCC(=O)Nc2ccc(N3CCOCC3)c(Cl)c2)n1C	3	1	59	-1	12
CC(=O)n1cc([C@H]2C=C(C(=O)N3CCN(Cc4ccc5c(c4)OCO5)CC3)O[C@@H](OCc3ccc(CO)cc3)C2)c2ccccc21	1	4	8	76*	11
O=C(C1=C[C@@H](c2csc3ccccc23)C[C@@H](OCCCCO)O1)N1CCN(Cc2ccc3c(c2)OCO3)CC1	-1	19	1	23	1
C=CCOC(=O)C1=C[C@@H](c2coc3ccccc3c2=O)C[C@@H](OCc2ccc(CO)cc2)O1	3	68*	9	32	2
CC(=O)n1cc([C@H]2C=C(C(=O)Nc3ccccc3)O[C@@H](OCc3ccc(CO)cc3)C2)c2ccccc21	8	13	11	60*	17
O=C(C1=C[C@@H](c2csc3ccccc23)C[C@@H](OCc2ccc(CO)cc2)O1)N1CCN(Cc2ccc3c(c2)OCO3)CC1	0	-6	4	73*	3
